Molecules are shown by their SMILES. Active and inactive are the calls of the source. The calls are words filed in the database; no cut-off is given here.

Test [1] is described as follows: Inhibition of colony formation in Chinese hamster V79 cells. The test is classed as functional, cell-based. The following applies: Cricetulus griseus. A digest of the protocol: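 Compound added in DMSO at 0.01–10 μM, then 4 further days of incubation. Colonies counted; relative plating efficiency taken as colony number in sample dish over control dish; EC50 derived.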

The subject of test [2] is Mucor hiemalis. Put plainly: Antimicrobial activity against Mucor hiemalis IAM 6088 at 50 ug/disk. The test is classed as functional. As to conditions: for zone of inhibition at 50 µg/disc: read-out: IZ.
For test [3], the system named is Mucor hiemalis. The test can be described thus: Antimicrobial activity against Mucor hiemalis IAM 6088 at 20 ug/disk. It is filed as functional. As to conditions: read-out: IZ.
For test [4], the system named is Saccharomyces cerevisiae. The test can be described thus: Antimicrobial activity against Saccharomyces cerevisiae IAM 1438T at 50 ug/disk. It is filed as functional. As to conditions: read-out: IZ.
Test [5] relates to Saccharomyces cerevisiae. The test can be described thus: Antimicrobial activity against Saccharomyces cerevisiae IAM 1438T at 20 ug/disk. It is filed as functional. As to conditions: read-out: IZ.
Test [6] has as its system Staphylococcus aureus. The test can be described thus: Antimicrobial activity against Staphylococcus aureus IAM 12544T at 50 ug/disk. As to conditions: read-out: IZ. The test is classed as functional.
Test [7] has as its system Escherichia coli. The test can be described thus: Antimicrobial activity against Escherichia coli IAM 12119T at 50 ug/disk. The test is classed as functional. The following applies: read-out: IZ.
Test [8] relates to Escherichia coli. The test can be described thus: Antimicrobial activity against Escherichia coli IAM 12119T at 20 ug/disk. It is filed as functional. The following applies: read-out: IZ.
The subject of test [9] is Staphylococcus aureus. The test can be described thus: Antimicrobial activity against Staphylococcus aureus IAM 12544T at 20 ug/disk. As to conditions: read-out: IZ. The test is classed as functional.

On to `COc1c(OC)c2c(c(CCN(C)C)c1SC)Sc1c(OC)c(OC)c(SC)c(CCN(C)C)c1S2` [LISSOCLIBADIN 3], for which the 50% effective concentration (EC50) – broadly, the concentration at which the effect is half-maximal – in test [1] was found to be 340 nM.

Consider `COc1c(OC)c2c(c(CCN(C)C)c1SC)SSSSS2`, for which the zone of inhibition at 50 µg/disc was determined as 26.2 mm in test [2], 15.2 mm in test [4], 14.2 mm in test [6] and 17.1 mm in test [7]. In addition, the zone of inhibition at 20 µg/disc in test [3] was 19.6 mm; in test [5], 10.5 mm; in test [8], 13.1 mm. The compound further yielded a concentration for a half-maximal effect (EC50) in [1] of 150 nM.

Turning to `COc1cc(CCN(C)C)c2sc3c(O)c(OC)cc(CCN(C)C)c3ssc2c1O` [LISSOCLIBADIN 4], the outcome in test [2] was inactive. In addition, the zone of inhibition at 50 µg/disc turned out to be 13.1 mm in [6] and 15.7 mm in test [7]. For the same compound, in [9], the zone of inhibition at 20 µg/disc amounted to 10.8 mm. Further, the 50% effective concentration (EC50) in test [1] was 710 nM.

Take `COc1c(SC)c(CCN(C)C)c2sc3c(CCN(C)C)c(SC)c(OC)c(OC)c3ssc2c1OC` [LISSOCLINOTOXIN F]: in test [2], the zone of inhibition at 50 µg/disc was 18 mm. The zone of inhibition at 20 µg/disc in [3] came to 10.5 mm. In addition, the midpoint of the response in [1], the EC50, lay at 280 nM.

As to `COc1c(OC)c2c(c(CCN(C)C)c1SC)SSS2`, the zone of inhibition at 50 µg/disc was determined as 23 mm in [2], 11.8 mm in test [4], 10.3 mm in test [6] and 17.8 mm in test [7]. Besides, the zone of inhibition at 20 µg/disc in [3] was 17.4 mm; in [8], 14.4 mm. For the same compound, in test [1], the EC50 stood at 190 nM.

`COc1c(OC)c2c(c(CCN(C)C)c1SC)Sc1c(CCN(C)C)c(SC)c(OC)c(OC)c1S2` [LISSOCLINOTOXIN E] showed an EC50 in test [1] of 270 nM.

For the compound `COc1cc(CCN(C)C)c2c(c1O)SSc1c(CCN(C)C)cc(OC)c(O)c1SS2` [LISSOCLIBADIN 7], the zone of inhibition at 50 µg/disc turned out to be 16.8 mm in [4], 13.1 mm in [6] and 9.9 mm in [7]. In addition, the zone of inhibition at 20 µg/disc in test [9] worked out at 9.4 mm. Moreover, the EC50 in test [1] was 170 nM.

Regarding `COc1cc(CCN(C)C)c2c(c1O)Sc1c(CCN(C)C)c(SC)c(OC)c(OC)c1S2` [LISSOCLIBADIN 6], the zone of inhibition at 50 µg/disc was found to be 7.8 mm in test [4], 13.8 mm in [6] and 10.8 mm in test [7]. In [9], the zone of inhibition at 20 µg/disc turned out to be 10 mm. For the same compound, the concentration giving a half-maximal response (EC50) in test [1] was 60 nM.

In the case of `COc1cc(CCN(C)C)c2sc3c(OC)c(OC)c(SC)c(CCN(C)C)c3ssc2c1O` [LISSOCLIBADIN 5], the figures for the zone of inhibition at 50 µg/disc in [4], in test [6] and in [7] were 6.2 mm, 15.8 mm and 11.6 mm, respectively. Also, the zone of inhibition at 20 µg/disc in test [9] was 9 mm. Moreover, the response in test [1] was half-maximal at 60 nM (EC50).

`COc1c(OC)c2c(c(CCN(C)C)c1SC)SSc1c(CCN(C)C)c(SC)c(OC)c(OC)c1Sc1c(OC)c(OC)c(SC)c(CCN(C)C)c1S2` [LISSOCLIBADIN 1] registered an EC50 in test [1] of 200 nM.

For `COc1c(SC)c(CCN(C)C)c2sc3c(OC)c(OC)c(SC)c(CCN(C)C)c3ssc2c1OC` [LISSOCLIBADIN 2], the zone of inhibition at 50 µg/disc in test [2] worked out at 13.8 mm. This compound also gave a concentration for a half-maximal effect (EC50) in test [1] of 80 nM.

The values above are taken from ChEMBL document CHEMBL1142240, “Lissoclibadins 4-7, polysulfur aromatic alkaloids from the Indonesian ascidian Lissoclinum cf. badium” (J Nat Prod, 2007).
